A selection: hits, their analogues and other compounds. The true share with any hit is near 1.8%.
APJ antagonist – blocks the human apelin receptor APJ; P35414; CHO-K1 APJ beta-arrestin complementation, luminescence; inhibition, % at 20 µM; hit rate 0.32% among 330,000; AID 2521;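 active = inhibition above about 40% at 20 µM, limit read from the data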;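 note: cells challenged with 10 nM apelin-13 agonist together with compound; plate controls were apelin-13 plus DMSO wells for no effect and DMSO wells lacking apelin-13 for full effect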
Target sequence (P35414 whole entry, looked up): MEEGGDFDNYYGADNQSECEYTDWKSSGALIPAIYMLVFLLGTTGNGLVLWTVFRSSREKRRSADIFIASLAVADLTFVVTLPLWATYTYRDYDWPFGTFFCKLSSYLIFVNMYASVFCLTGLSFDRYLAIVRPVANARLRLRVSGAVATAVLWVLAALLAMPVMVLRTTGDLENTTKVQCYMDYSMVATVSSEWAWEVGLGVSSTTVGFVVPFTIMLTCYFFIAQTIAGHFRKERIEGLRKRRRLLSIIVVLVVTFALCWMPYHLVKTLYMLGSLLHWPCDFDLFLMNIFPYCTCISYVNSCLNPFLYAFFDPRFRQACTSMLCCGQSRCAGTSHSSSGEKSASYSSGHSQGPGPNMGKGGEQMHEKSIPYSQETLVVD
APJ agonist – APJ receptor agonism; P35414; CHO-K1 APJ PathHunter beta-arrestin, luminescence; 0% DMSO wells, 100% apelin; activation, % at 20 µM; hit rate 0.11% among 330,000;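 active = activation more than six SD over the plate average, tested at 20 µM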;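 note: 0% = DMSO alone and 100% = apelin-13 at 10 nM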
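system = engineered CHO-K1 APJ arrestin reporter cells | input = 1000 cells per well | timing = overnight seeding, 90 min compound at 25 °C, 1 h detection | measured by = enzyme-fragment complementation luminescence | read-out = beta-arrestin recruitment to APJ as agonist activity, luminescent signal | control set = negative DMSO alone, positive Apelin-13 at 10 nM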
Beta2AR agonist – agonists of human beta-2 adrenergic receptor inducing internalization; response, % (concentration not given with the values); Am2.2-beta2AR cells, FAP receptor internalization, flow cytometry; hit rate 0.43% among 340,000; P07550;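 active = response above a set limit, near 3 SD of response in nonfluorescent compounds, cut at about 42% in these data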
Target sequence (P07550 whole entry, looked up): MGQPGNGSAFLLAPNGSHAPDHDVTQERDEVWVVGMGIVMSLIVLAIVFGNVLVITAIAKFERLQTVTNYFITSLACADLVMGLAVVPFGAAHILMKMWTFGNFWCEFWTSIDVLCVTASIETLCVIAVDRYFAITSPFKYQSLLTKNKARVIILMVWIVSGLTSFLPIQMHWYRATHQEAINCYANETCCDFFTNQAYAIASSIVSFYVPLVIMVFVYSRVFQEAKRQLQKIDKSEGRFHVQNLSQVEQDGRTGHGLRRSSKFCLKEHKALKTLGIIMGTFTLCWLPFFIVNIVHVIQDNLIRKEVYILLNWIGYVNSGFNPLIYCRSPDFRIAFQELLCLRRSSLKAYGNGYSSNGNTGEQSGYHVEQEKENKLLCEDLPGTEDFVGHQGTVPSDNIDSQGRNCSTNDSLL
CXCR6 block – CXCR6 (human) receptor inhibition. O00574. CHO-K1 PathHunter CXCR6 beta-arrestin, luminescence. inhibition, % at 20 µM. hit rate 0.36% among 360,000; in the data active = inhibition above about 34%, passing the limit was not always enough;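 note: antagonist mode with CXCL16 agonist at 10 nM final; 0% = 10 nM CXCL16 with DMSO and 100% = unstimulated wells without agonist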
CCR6 antag – blocks CCL20-driven beta-arrestin recruitment at human CCR6; P51684; CHO-K1 CCR6 PathHunter beta-arrestin, luminescence, CCL20-stimulated; inhibition, % at 20 µM; hit rate 0.49% among 340,000; AID 493098;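 active = compounds whose inhibition of the agonist-driven luminescence signal at 20 µM reaches about 50%, limit read from the data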;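 note: cells stimulated with CCL20 at 14 nM final; plate controls were DMSO with CCL20 for no effect and DMSO without agonist for full effect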
EBI2 block – blocks human EBI2 receptor beta-arrestin signaling | P32249 | EBI2 beta-arrestin recruitment, luminescence, 7a,25-OHC stimulated | inhibition, % at 5 µM | hit rate 0.81% among 360,000 | AID 651636; in the data active = inhibition above about 38%;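 note: enzyme fragment complementation signal reports receptor beta-arrestin coupling in cells; 0% = agonist plus DMSO wells and 100% = wells without agonist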
EBI2 antag conf – confirmation of human EBI2 receptor antagonists; shares compounds with EBI2 block; EBI2 beta-arrestin luminescence, 7a,25-OHC antagonism; inhibition, % at 5 µM; hit rate 29% among 2,400; AID 651997;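 active = inhibition of at least 50%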
EBI2 agonist – EBI2 agonism counter-screen. shares compounds with EBI2 block. EBI2-expressing cells, agonist mode, luminescence, 60 min; 0% vehicle, 100% 7α,25-dihydroxycholesterol control. activation, % at 5 µM. 2,400 tested, under 10 active;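 active = activation of at least 50%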
bGal counter – beta-galactosidase inhibition counter-screen. shares compounds with EBI2 block. purified beta-galactosidase, luminescent Galacton Star, 15 min. inhibition, % at 5 µM. hit rate 1% among 2,400;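 active = replicate-average signal at least 3 plate SD below neutral wells, shown as high inhibition, flagging enzyme-inhibiting false positives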;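 note: 0% = DMSO wells with enzyme and 100% = wells lacking enzyme; higher means stronger loss of beta-gal luminescence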
* hit, by the source's call; . = not tested or not shown.

SMILES | APJ antagonist | APJ agonist | Beta2AR agonist | CXCR6 block | CCR6 antag | EBI2 block | EBI2 antag conf | EBI2 agonist | bGal counter
COc1ccc(C(=O)N2CCN(S(=O)(=O)c3ccc(C)cc3C)CC2)cc1S(=O)(=O)N1CCOCC1 | . | . | -3.8 | 5.4 | 5.4 | 14.5 | . | . | .
COc1ccc(C(CNC(=O)CCC(=O)c2ccc(C)s2)N2CCOCC2)cc1 (configuration not stated) | 13.3 | -6.1 | -2.3 | 0.9 | -2.3 | 7.0 | . | . | .
O=C(CSCc1c(Cl)cccc1Cl)Nc1ccccc1-c1ccccc1 | . | . | -10.0 | 6.7 | 37.5 | 41.2* | 27.0 | 0.8 | 0.6
CCOC(=O)C1CCN(C(=O)CSc2ccc(Br)cc2)CC1 | -10.6 | -2.1 | 0.9 | 6.6 | 1.2 | 83.7* | 54.3* | 1.2 | 4.9
O=C(NCCc1c[nH]c2ccccc12)c1ccc(Cl)cc1 | 0.3 | 0.7 | -3.4 | 5.0 | 8.8 | 59.6* | 34.0 | -1.1 | -7.3
CCN1CCN(C(=O)/C=C/c2ccc3c(c2)OCO3)CC1 | -2.7 | -2.3 | -0.6 | -0.1 | 15.8 | 66.0* | 48.3 | 0.2 | 4.0
CC1=NN(C(N)=S)C(=O)C1N=Nc1c(C)cc(C)cc1C (configuration not stated) | 17.9 | -5.1 | -32.6 | 16.8 | 30.0 | 2.0 | . | . | .
CCC(C(=O)c1ccc2ncccc2c1)c1ccccc1 (configuration not stated) | 10.2 | -3.6 | -0.8 | -1.8 | 10.1 | 60.9* | 46.2 | 1.4 | -2.6
CC(=O)c1ccc(OCC(=O)N2CCN(S(=O)(=O)c3ccc(C)cc3C)CC2)cc1 | -7.4 | -1.0 | 3.9 | -3.5 | -15.9 | 65.2* | 28.6 | -0.2 | 9.3
CC(C)CN(C(=O)CN(C)CC(=O)Nc1ccc(Cl)c(C(F)(F)F)c1)c1c(N)n(CC(C)C)c(=O)[nH]c1=O | 11.5 | -1.8 | 5.4 | -1.3 | -4.0 | -5.7 | . | . | .
Cc1cc(C)nc(NS(=O)(=O)c2ccc(N/C=C/C(=O)c3ccc(Cl)c(Cl)c3)cc2)n1 | 3.8 | -1.2 | -1.8 | 0.1 | 2.8 | 0.8 | . | . | .
O=C(CSc1nnc(CNc2ccc(F)cc2)n1CC1CCCO1)N1CCOCC1 (configuration not stated) | -46.5 | 1.2 | 5.0 | -4.2 | 6.5 | -8.9 | . | . | .
COc1ccc(-c2c(C)nc(N)nc2-c2ccc(OC)cc2O)cc1 | -2.5 | 1.9 | 1.1 | -8.2 | 7.4 | 74.4* | 46.0 | -1.3 | -23.2
O=C(CNC(=O)c1cccc(F)c1)NC1CC1 | 4.0 | -3.5 | 5.5 | 4.6 | -0.6 | -11.6 | . | . | .
O=C(Nc1ccccc1)c1ccc(CN2CCC(Cc3ccccc3)CC2)cc1 | 9.0 | -3.7 | -3.1 | 10.6 | 19.2 | 64.7* | 31.8 | -0.6 | 5.7
CC(C)(C)NC(=O)C1c2ccccc2OCC(=O)N1CCc1ccccc1 (configuration not stated) | . | . | . | -4.0 | . | 2.1 | . | . | .
O=c1[nH]c(CN2CCN(S(=O)(=O)c3ccc(Cl)cc3)CC2)nc2cc(Cl)ccc12 | 8.4 | -2.8 | 2.8 | -10.6 | -2.2 | 89.4* | 69.2* | 0.1 | 8.9
CCc1cc(CNC(=O)c2cc(COc3ccc(C)nc3)on2)on1 | -27.5 | -1.4 | -4.6 | 2.8 | -6.7 | -10.4 | . | . | .
CCOC(=O)CCCCCC(=O)Nc1ccc2c(c1)C(=O)N([C@@H](C)CO)C[C@H](C)[C@H](CN(C)C(=O)c1ccccc1)OCCCC[C@H](C)O2 | . | . | . | 2.6 | . | -2.4 | . | . | .
O=S(=O)(Nc1ccc(-c2cn3ccccc3n2)cc1)c1ccccc1 | -18.0 | 1.8 | -8.2 | 12.3 | 2.0 | -4.0 | . | . | .
CCOC(=O)c1cnc(SCC(=O)Nc2cc(C(F)(F)F)ccc2N2CCOCC2)nc1N | 2.3 | 1.4 | -1.4 | -12.5 | 30.8 | 85.0* | 86.3* | 2.8 | 4.6
CCOC(=O)c1cnc(SCC(=O)Nc2ccc(N3CCOCC3)c(Cl)c2)nc1N | 17.4 | -3.9 | -15.4 | -4.3 | 3.5 | 3.4 | . | . | .
Cc1cccc(C)c1NCc1nnc(SCC(=O)Nc2nc(-c3ccccc3)cs2)n1-c1ccccc1 | -4.9 | -2.5 | 1.8 | -2.0 | 10.1 | 4.5 | . | . | .
COc1ccccc1Oc1ccc2c(c1)C(=O)N(c1cccc3ncccc13)C2=O | . | . | 13.6 | -0.6 | 12.4 | 10.9 | . | . | .
CCc1ccc(/C=C\C(=O)N2CCCC2)cc1 | 6.8 | -3.7 | -2.9 | 12.5 | -1.1 | 46.8* | 21.2 | -2.0 | -8.3
SMILES | APJ antagonist | APJ agonist | Beta2AR agonist | CXCR6 block | CCR6 antag | EBI2 block | EBI2 antag conf | EBI2 agonist | bGal counter
C=CCn1c(SCc2ccc(OC)cc2)nnc1-c1cccnc1 | -2.5 | -2.1 | 1.1 | -2.5 | -9.4 | 3.5 | . | . | .
COc1ccc(S(=O)(=O)Nc2cccc3c2O[C@H](CN(C)Cc2ccc(Cl)c(Cl)c2)[C@@H](C)CN([C@H](C)CO)C3=O)cc1 | 0.8 | -2.2 | -13.1 | 0.6 | 12.8 | 60.5* | 59.5* | -0.8 | 4.3
CCOC(=O)C1CCN(C(=O)CSc2ccc(Cl)cc2)CC1 | 10.5 | -2.9 | -3.2 | 6.9 | -12.8 | 76.7* | 46.7 | 2.8 | 6.6
Cc1cccc(NC(=O)c2ccc(OC3CSC3)cc2)c1 | 2.8 | -3.4 | 5.8 | -14.5 | 0.8 | 55.4* | 48.1 | 1.8 | -2.6
COc1ccccc1N1CCN(C(=O)/C=C/c2ccc(C)cc2)CC1 | -2.9 | 1.1 | 1.3 | -5.9 | 18.7 | 93.1* | 84.8* | 1.5 | 2.5
O=C(/C=C/c1cccc([N+](=O)[O-])c1)N1CCN(C(=O)c2ccco2)CC1 | -19.1 | -3.8 | -9.1 | -10.9 | 7.5 | 10.8 | . | . | .
CCOC(=O)N1CCN(C(=O)/C=C/c2ccc(OC)cc2)CC1 | -6.6 | -4.5 | 4.4 | 3.4 | -4.8 | 89.6* | 74.8* | -1.5 | -11.2
Cc1ccccc1OCCn1cc(/C=C(\C#N)C(=O)NCc2ccco2)c2ccccc21 | 7.6 | -2.9 | 2.2 | 4.5 | 3.8 | 26.1 | . | . | .
COc1ccccc1N1CCN(C(=O)COc2ccc(C)cc2Br)CC1 | -7.9 | -0.4 | 8.7 | 5.2 | -19.6 | 50.3* | 16.3 | -0.6 | -11.2
COc1ccc(-n2cc(-c3ccccc3)nc2SC)cc1 | 20.0 | 0.8 | -12.3 | -0.8 | 11.7 | 42.2* | 34.5 | -0.2 | 3.5
COc1ccc(OC)c(NC(=O)CSc2ncnc3sc(C)cc23)c1 | . | . | 7.8 | -4.0 | 14.7 | -12.9 | . | . | .
O=c1[nH]c(CN2CCN(S(=O)(=O)c3cccs3)CC2)nc2c(Br)cc(Br)cc12 | -17.5 | 2.7 | -6.6 | 7.8 | 16.3 | 54.2* | 21.6 | 0.2 | 5.2
CCOC(=O)C1CCCN(C(=O)c2cc3cc(OC)c(OC)cc3[nH]2)C1 (configuration not stated) | 7.2 | -0.1 | 2.9 | 4.7 | 9.2 | 4.1 | . | . | .

Screening data as filed in PubChem.
